Measurements published in ChEMBL document CHEMBL3351636, “Synthesis and biological evaluation of sophoridinol derivatives as a novel family of potential anticancer agents” (ACS Med Chem Lett, 2014).
Calls of active or inactive are those of the source. The rule behind the calls is not given here.

Key:
[1] = tested on: HepG2; test: Cytotoxicity against human HepG2 cells after 48 hrs by MTT assay; format: functional, cell-based; settings: HepG2, 48 h
[2] = tested on: HepG2; test: Cell cycle arrest in human HepG2 cells assessed as accumulation at G0/G1 phase at 1.25 to 5 ug/ml after 24 hrs using propidium iodide by flow cytometry; format: functional, cell-based
Method in brief: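 HepG2 cells incubated 24 h with compound at 1.25, 2.5 and 5.0 μg/mL or left untreated (control); cell cycle distribution read by flow cytometry; significance versus untreated control given as P < 0.05 / P < 0.01.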

[3] = AUC (0 to infinity) in Sprague-Dawley rat at 25 mg/kg, po as single dose; format: ADME, organism-based; design: time infinity, dose 25 mg/kg, route oral; settings: plasma
Method in brief: (§1)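 Adult male Sprague–Dawley rats (n = 3) received a single oral dose of 25 mg/kg. Nine blood samples were drawn over 24 h to build a plasma concentration–time curve. Parameters were derived by noncompartmental analysis and reported as mean ± deviation.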

[4] = Tmax in Sprague-Dawley rat at 25 mg/kg, po as single dose; format: ADME, organism-based; design: dose 25 mg/kg, route oral; settings: in vivo; method in brief: as §1
[5] = Cmax in Sprague-Dawley rat at 25 mg/kg, po as single dose; format: ADME, organism-based; design: dose 25 mg/kg, route oral; settings: in vivo; method in brief: as §1
[6] = tested on: MCF7; test: Cytotoxicity against human MCF7 cells after 48 hrs by MTT assay; format: functional, cell-based; settings: MCF7, 48 h
[7] = Mean residence time in Sprague-Dawley rat at 25 mg/kg, po as single dose; format: ADME, organism-based; design: dose 25 mg/kg, route oral; settings: in vivo; method in brief: as §1
[8] = tested on: MCF7; test: Cytotoxicity against adriamycin-resistant human MCF7 cells after 48 hrs by MTT assay; format: functional, cell-based; settings: MCF7, 48 h
[9] = AUC (0 to t) in Sprague-Dawley rat at 25 mg/kg, po as single dose; format: ADME, organism-based; design: dose 25 mg/kg, route oral; settings: plasma; method in brief: as §1
[10] = Half life in Sprague-Dawley rat at 25 mg/kg, po as single dose; format: ADME, organism-based; design: dose 25 mg/kg, route oral; settings: in vivo; method in brief: as §1

SMILES | IC50 [1] | further results
O=C(O)CCC[C@@H]1[C@H]2CCCN3CCC[C@H](CN1Cc1cccc4ccccc14)[C@@H]23 | > 40 µM | 
CCOc1ccc(CN2C[C@H]3CCCN4CCC[C@@H]([C@H]34)[C@H]2CCCCO)cc1OC | > 40 µM | 
O=C1CCC[C@@H]2[C@H]3CCCN4CCC[C@H](CN12)[C@@H]34 [SOPHORIDINE] | > 80 µM | Activity [2]: Active
COC(=O)CCC[C@@H]1[C@H]2CCCN3CCC[C@H](CN1Cc1cccc(OC)c1)[C@@H]23 | 10.7 µM | 
COc1ccccc1CN1C[C@H]2CCCN3CCC[C@@H]([C@H]23)[C@H]1CCCC(=O)O | > 40 µM | 
COc1ccc(CN2C[C@H]3CCCN4CCC[C@@H]([C@H]34)[C@H]2CCCCO)c(Cl)c1OC | 15.7 µM | 
COc1cc(CN2C[C@H]3CCCN4CCC[C@@H]([C@H]34)[C@H]2CCCC(=O)O)cc(OC)c1OC | > 40 µM | 
COC(=O)CCC[C@@H]1[C@H]2CCCN3CCC[C@H](CN1Cc1ccc(OC)c(OC)c1)[C@@H]23 | > 40 µM | 
COC(=O)CCC[C@@H]1[C@H]2CCCN3CCC[C@H](CN1Cc1ccccc1OC)[C@@H]23 | 10.3 µM | 
CC(=O)O[C@H]1C(=O)[C@@]2(C)[C@H]([C@H](OC(=O)c3ccccc3)[C@]3(O)C[C@H](OC(=O)[C@H](O)[C@@H](NC(=O)c4ccccc4)c4ccccc4)C(C)=C1C3(C)C)[C@]1(OC(C)=O)CO[C@@H]1C[C@@H]2O [PACLITAXEL] | 15.6 µM | 
COC(=O)CCC[C@@H]1[C@H]2CCCN3CCC[C@H](CN1Cc1ccc(OC)cc1)[C@@H]23 | 10.7 µM | 
COc1cccc(CN2C[C@H]3CCCN4CCC[C@@H]([C@H]34)[C@H]2CCCC(=O)O)c1OC | > 40 µM | 
O=C(CCC[C@@H]1[C@H]2CCCN3CCC[C@H](CN1Cc1c4ccccc4cc4ccccc14)[C@@H]23)c1ccc(Cl)cc1 | 2 µM | 
COC(=O)CCC[C@@H]1[C@H]2CCCN3CCC[C@H](CN1Cc1ccc(OC)c(OC)c1Cl)[C@@H]23 | 8.4 µM | 
COc1ccccc1CN1C[C@H]2CCCN3CCC[C@@H]([C@H]23)[C@H]1CCCCO | 34.6 µM | 
COC(=O)CCC[C@@H]1[C@H]2CCCN3CCC[C@H](CN1Cc1ccc4ccccc4c1)[C@@H]23 | 5.8 µM | 
OCCCC[C@@H]1[C@H]2CCCN3CCC[C@H](CN1Cc1c4ccccc4cc4ccccc14)[C@@H]23 | 3.1 µM | AUC(0-inf) [3]: 10.5 µM·h; Tmax [4]: 4.6 h; Cmax [5]: 3.4 µM; IC50 [6]: 5.63 µM; MRT [7]: 5.4 h; IC50 [8]: 5.94 µM; AUC(0-t) [9]: 10.3 µM·h; Activity [2]: Active; half-life [10]: 12.7 h
COc1cccc(CN2C[C@H]3CCCN4CCC[C@@H]([C@H]34)[C@H]2CCCCO)c1Cl | 23.6 µM | 
COC(=O)CCC[C@@H]1[C@H]2CCCN3CCC[C@H](CN1Cc1cc(OC)c(OC)c(OC)c1)[C@@H]23 | > 40 µM | 
OCCCC[C@@H]1[C@H]2CCCN3CCC[C@H](CN1Cc1cccc4ccccc14)[C@@H]23 | 6.8 µM | IC50 [6]: 9.07 µM; IC50 [8]: 9.51 µM
COC(=O)CCC[C@@H]1[C@H]2CCCN3CCC[C@H](CN1Cc1c4ccccc4cc4ccccc14)[C@@H]23 | 4.3 µM | 
OCCCC[C@@H]1[C@H]2CCCN3CCC[C@H](CN1Cc1ccc4ccccc4c1)[C@@H]23 | 7.9 µM | 
CCC(O)(CC)CCC[C@@H]1[C@H]2CCCN3CCC[C@H](CN1Cc1c4ccccc4cc4ccccc14)[C@@H]23 | 2.7 µM | 
COC(=O)CCC[C@@H]1[C@H]2CCCN3CCC[C@H](CN1Cc1cccc4ccccc14)[C@@H]23 | 3.3 µM | 
COc1ccc(CN2C[C@H]3CCCN4CCC[C@@H]([C@H]34)[C@H]2CCCCO)cc1 | > 40 µM | 
COc1cc(CN2C[C@H]3CCCN4CCC[C@@H]([C@H]34)[C@H]2CCCCO)cc(OC)c1OC | > 40 µM | 
CC(C)(O)CCC[C@@H]1[C@H]2CCCN3CCC[C@H](CN1Cc1c4ccccc4cc4ccccc14)[C@@H]23 | 2.1 µM | 
O=C(O)CCC[C@@H]1[C@H]2CCCN3CCC[C@H](CN1Cc1ccc4ccccc4c1)[C@@H]23 | > 40 µM | 
Fc1ccc(C(=CCC[C@@H]2[C@H]3CCCN4CCC[C@H](CN2Cc2c5ccccc5cc5ccccc25)[C@@H]34)c2ccc(F)cc2)cc1 | 5.3 µM | 
